For 23 compounds, IC50 results are on record in ChEMBL document CHEMBL3352143, “Cytotoxic and anti-inflammatory prenylated benzoylphloroglucinols and xanthones from the twigs of Garcinia esculenta” (J Nat Prod, 2014).

One assay concerns MCF7. Briefly: Cytotoxicity against human MCF7 cells by MTT assay. It counts as functional, cell-based. An outline of the steps: (§1)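 MTT viability read-out, run in parallel on human HepG2 (hepatocellular carcinoma), MCF-7 and MDA-MB-231 (breast adenocarcinoma) cancer lines and HL-7702 normal human hepatic cells. Paclitaxel was the positive control, and results are expressed as IC50.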
For orientation: Formazan colour is commonly taken as a measure of viable cells.

The next assay deals with RAW264.7. Briefly: Anti-inflammatory activity in mouse RAW264.7 cells assessed as inhibition of IFN-gamma plus LPS-induced NO production. The assay is classed as functional, cell-based. In short, it runs like this: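 Murine macrophage RAW264.7 cells stimulated with IFN-γ plus LPS; NO output quantified as nitrite in the medium. Indomethacin served as positive control, and results are expressed as IC50.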

A further assay concerns HepG2. Briefly: Cytotoxicity against human HepG2 cells by MTT assay. The assay is classed as functional, cell-based. An outline of the steps:
as §1

Assay [1] in a line: Cytotoxicity against human HL7702 cells by MTT assay. It counts as cell-based. The following applies: L02. In short, it runs like this: as §1
The test system of a further assay is MDA-MB-231. Briefly: Cytotoxicity against human MDA-MB-231 cells by MTT assay. The assay is classed as functional, cell-based. In short, it runs like this:
as §1

The structures appear in SMILES notation.

With `CC1(C)CCc2c(c(O)cc3oc4cc(O)cc(O)c4c(=O)c23)O1` [HYPERXANTHONE E], the IC50 – broadly, the concentration that gives 50% inhibition – was above 10 µM in the assay with MCF7; 4 µM with RAW264.7; above 10 µM with HepG2; above 10 µM in assay [1]; above 10 µM in the assay on MDA-MB-231.
On to `O=c1c2cc(O)c(O)cc2oc2cc(O)cc(O)c12`, for which the IC50 in the assay on MCF7 was above 10 µM; in the assay on RAW264.7 it was 43 µM; with HepG2, above 10 µM; in assay [1], above 10 µM; with MDA-MB-231 it was above 10 µM.
For `C=C(C)C(CC=C(C)C)C[C@]12C[C@H](CC=C(C)C)C(C)(C)[C@](CC=C(C)C)(C(=O)c3c1oc1cc(O)c(O)cc1c3=O)C2=O` (stereo not given in full), the IC50 was above 10 µM in the assay with MCF7; 17 µM with RAW264.7; above 10 µM with HepG2; above 10 µM in assay [1]; above 10 µM with MDA-MB-231.
As to `CC1(C)C=Cc2c(cc3oc4ccc(O)cc4c(=O)c3c2O)O1`, the IC50 in the assay with MCF7 is above 10 µM; in the assay on RAW264.7, above 50 µM; in the assay on HepG2, above 10 µM; in assay [1] it was 6.6 µM; with MDA-MB-231, 6.1 µM.
As for `CC(=O)O[C@H]1C(=O)[C@@]2(C)[C@H]([C@H](OC(=O)c3ccccc3)[C@]3(O)C[C@H](OC(=O)[C@H](O)[C@@H](NC(=O)c4ccccc4)c4ccccc4)C(C)=C1C3(C)C)[C@]1(OC(C)=O)CO[C@@H]1C[C@@H]2O` [PACLITAXEL], the IC50 in the assay with MCF7 was 0.0015 µM; with HepG2 it was 0.0046 µM; in assay [1], 1.1 µM; in the assay on MDA-MB-231, 0.0082 µM.
With `C=C(C)C(O)C[C@H](C[C@]12C[C@@H](CC=C(C)C)C(C)(C)[C@](CC=C(C)C)(C1=O)c1oc3cc(O)c(O)cc3c(=O)c1C2=O)C(=C)C` (stereo not given in full), the IC50 in the assay with MCF7 is above 10 µM; with RAW264.7, 12.9 µM; in the assay with HepG2, above 10 µM; in assay [1], above 10 µM; with MDA-MB-231, above 10 µM.
With `CC(C)=CCc1c(O)cc(O)c2oc3cc(O)cc(O)c3c(=O)c12`, the IC50 in the assay with MCF7 was above 10 µM; in the assay with RAW264.7, 6.4 µM; in the assay with HepG2 it was above 10 µM; in assay [1] it was above 10 µM; with MDA-MB-231 it was above 10 µM.
In the case of `C=C(C)C(C[C@H](O)C(=C)C)C[C@@]12C[C@@H](CC=C(C)C)C(C)(C)[C@@](CC=C(C)C)(C(=O)C(C(=O)c3ccc(O)c(O)c3)=C1O)C2=O` (stereo not given in full), the IC50 with MCF7 is above 10 µM; in the assay on RAW264.7, 29.1 µM; in the assay with HepG2, above 10 µM; in assay [1], above 10 µM; in the assay with MDA-MB-231 it was above 10 µM.
Consider `CC(C)=CCc1cc(O)c(O)c2oc3cc4c(c(O)c3c(=O)c12)C=CC(C)(C)O4`, for which the IC50 with MCF7 was above 10 µM; with RAW264.7, above 50 µM; in the assay with HepG2, above 10 µM; in assay [1], above 10 µM; in the assay on MDA-MB-231, above 10 µM.
Regarding `CC(C)=CCc1c(O)cc2oc3ccc(O)cc3c(=O)c2c1O`, the IC50 in the assay on MCF7 is above 10 µM; in the assay on RAW264.7, 21.3 µM; in the assay on HepG2, above 10 µM; in assay [1], above 10 µM; with MDA-MB-231, above 10 µM.
Consider `COc1ccc2c(c1)c(CC(=O)O)c(C)n2C(=O)c1ccc(Cl)cc1` [INDOMETHACIN], for which the IC50 in the assay with RAW264.7 amounted to 3.9 µM.
For `CC1(C)Oc2cc3oc4ccc(O)cc4c(=O)c3c(O)c2CC1O` (stereo not given), the IC50 in the assay on MCF7 is above 10 µM; in the assay on RAW264.7, 15.9 µM; in the assay on HepG2, above 10 µM; in assay [1], above 10 µM; in the assay on MDA-MB-231, above 10 µM.
`C=C(C)C(CC=C(C)C)C[C@@]12C[C@@H](C[C@H](O)C(C)(C)OC)C(C)(C)[C@@](CC=C(C)C)(C(=O)C(C(=O)c3ccc(O)c(O)c3)=C1O)C2=O` (stereo not given in full): the IC50 in the assay with MCF7 is above 10 µM; in the assay on RAW264.7, 24.9 µM; in the assay with HepG2, above 10 µM; in assay [1], above 10 µM; in the assay on MDA-MB-231 it was above 10 µM.
As for `CC1=C[C@H]2c3c(c(O)c(O)c4oc5cc(O)cc(O)c5c(=O)c34)[C@H](c3cc(O)c(O)c4oc5cc(O)cc(O)c5c(=O)c34)[C@H]2C(C)(C)C1`, the IC50 in the assay on MCF7 is above 10 µM; in the assay on RAW264.7 it was 41.9 µM; in the assay with HepG2, above 10 µM; in assay [1], above 10 µM; in the assay on MDA-MB-231 it was above 10 µM.
Consider `CC(C)=CC[C@H]1C[C@@]23C[C@H](CC=C(C)C)C(C)(C)[C@@](CC=C(C)C)(C(=O)C(OC(=O)c4ccc(O)c(O)c4)=C2OC1(C)C)C3=O`, for which the IC50 was above 10 µM in the assay on MCF7; 39.1 µM in the assay on RAW264.7; above 10 µM in the assay with HepG2; above 10 µM in assay [1]; above 10 µM with MDA-MB-231.
`CC(C)=CCc1c(O)cc2oc3cc(O)c(O)c(CC=C(C)C)c3c(=O)c2c1O`: the IC50 with MCF7 was above 10 µM; in the assay with RAW264.7, above 50 µM; with HepG2, above 10 µM; in assay [1], above 10 µM; with MDA-MB-231, 6.6 µM.
As for `C=C(C)C(O)C[C@H](C[C@@]12C[C@@H](CC=C(C)C)C(C)(C)[C@@](CC=C(C)C)(C(=O)C(C(=O)c3ccc(O)c(O)c3)=C1O)C2=O)C(=C)C` (stereo not given in full) [GARCIMULTIFLORONE E], the IC50 in the assay with MCF7 is 9.8 µM; in the assay with RAW264.7 it was 1.1 µM; in the assay on HepG2, above 10 µM; in assay [1] it was above 10 µM; in the assay on MDA-MB-231 it was above 10 µM.
Regarding `C=C(C)C(CC=C(C)C)C[C@@]12C[C@H]3[C@@H](C=C(C)C)[C@@](C(=O)c4ccc(O)c(O)c4)(C1=O)C(=O)[C@@](CC=C(C)C)(C2=O)C3(C)C` (stereo not given in full), the IC50 with MCF7 is above 10 µM; with RAW264.7 it was above 50 µM; with HepG2, above 10 µM; in assay [1], above 10 µM; in the assay on MDA-MB-231, 9.1 µM.
`CC1(C)C=Cc2c(c(O)cc3oc4cc(O)cc(O)c4c(=O)c23)O1` [TOXYLOXANTHONE B]: the IC50 in the assay with MCF7 is above 10 µM; with RAW264.7, above 50 µM; with HepG2, above 10 µM; in assay [1], above 10 µM; in the assay on MDA-MB-231, above 10 µM.
As to `CC(C)=CC[C@H]1C[C@@]23C[C@@H](CC=C(C)C)C(C)(C)[C@@](CC=C(C)C)(C(=O)C(C(=O)c4ccc(O)c(O)c4)=C2OC1(C)C)C3=O` [CAMBOGIN], the IC50 in the assay on MCF7 is 4.8 µM; with RAW264.7, 19.2 µM; in the assay with HepG2, 7.3 µM; in assay [1], 9.3 µM; in the assay with MDA-MB-231, 5.7 µM.
The like results for `C=C(C)[C@H](CC=C(C)C)C[C@@]12C[C@@H](CC=C(C)C)C(C)(C)[C@@](CC=C(C)C)(C(=O)C(C(=O)c3ccc(O)c(O)c3)=C1O)C2=O` [GUTTIFERONE F] were, in that order, above 10 µM, 14.1 µM, above 10 µM, 9.6 µM and 7.9 µM.
In the case of `C=C(C)C(C[C@@H](O)C(=C)C)C[C@@]12C[C@@H](CC=C(C)C)C(C)(C)[C@@](CC=C(C)C)(C(=O)C(C(=O)c3ccc(O)c(O)c3)=C1O)C2=O` (stereo not given in full), the IC50 with MCF7 is above 10 µM; in the assay on RAW264.7, 19.1 µM; in the assay with HepG2, above 10 µM; in assay [1], above 10 µM; with MDA-MB-231 it was above 10 µM.
In the case of `C=C(C)[C@@H]1C[C@]23C[C@H](CC=C(C)C)C(C)(C)[C@](CC=C(C)C)(C(=O)C(C(=O)c4ccc(O)c(O)c4)=C2O[C@H]1C=C(C)C)C3=O` [GARCINIALIPTONE B], the IC50 is above 10 µM in the assay with MCF7; 21.3 µM in the assay on RAW264.7; above 10 µM with HepG2; above 10 µM in assay [1]; above 10 µM with MDA-MB-231.
